Values after ≈ are worked out from the molar mass of the structure shown.
Legend:
[1] = tested on: Mycobacterium tuberculosis; test: Antitubercular activity against Mycobacterium tuberculosis H37Rv assessed as inhibition of bacterial growth incubated for 7 days by MABA; format: functional; conditions: 168 h, time 7 day
In short: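 Microplate alamar blue assay. H37Rv or clinical isolates were grown to late log phase in 7H9 broth with glycerol, Tween 80 and ADC, then 2 × 10⁵ CFU added to two-fold dilutions. Final range 32–0.5 μg/mL, lowered to 2–0.016 μg/mL for active compounds. 37 °C, 7 days, then alamar blue 16 h. Fluorescence 530/590 nm. MIC is the lowest concentration giving ≥90% reduction; INH and RFP were controls.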

Staphylococcus aureus [2] = test: Antibacterial activity against Staphylococcus aureus ATCC 29213 assessed as inhibition of bacterial growth incubated for 18 hrs by broth microdilution method; format: functional
In short: (§1)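 Broth microdilution in 96-well plates. Media: cation-adjusted Mueller−Hinton broth for S. aureus, brain heart infusion for VRE, Mueller−Hinton broth for the other strains. Incubated at 37 °C for 18 h, then A600 read. Percent growth inhibition calculated against 1% DMSO vehicle.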

Escherichia coli = test: Antibacterial activity against Escherichia coli 25922 assessed as inhibition of bacterial growth incubated for 18 hrs by broth microdilution method; format: functional; conditions: ATCC 25922; in short: as §1
Bacillus subtilis = test: Antibacterial activity against Bacillus subtilis 168 assessed as inhibition of bacterial growth incubated for 18 hrs by broth microdilution method; format: functional; in short: as §1
Staphylococcus aureus [3] = test: Antibacterial activity against vancomycin intermediate Staphylococcus aureus assessed as bacterial growth inhibition after 18 hrs by broth microdilution method; format: functional
Enterococcus faecium [4] = test: Antibacterial activity against linezolid resistant Enterococcus faecium 13549 assessed as bacterial growth inhibition after 18 hrs by broth microdilution method; format: functional
Enterococcus faecalis [5] = test: Antibacterial activity against linezolid resistant Enterococcus faecalis assessed as bacterial growth inhibition after 18 hrs by broth microdilution method; format: functional
Enterococcus faecalis [6] = test: Antibacterial activity against Enterococcus faecalis ATCC 29212 assessed as bacterial growth inhibition after 18 hrs by broth microdilution method; format: functional; in short: as §1
Enterococcus faecium [7] = test: Antibacterial activity against Enterococcus faecium ATCC 49624 assessed as bacterial growth inhibition after 18 hrs by broth microdilution method; format: functional; in short: as §1
Enterococcus = test: Antibacterial activity against vancomycin resistant Enterococcus assessed as bacterial growth inhibition after 18 hrs by broth microdilution method; format: functional
[8] = tested on: Staphylococcus epidermidis; test: Antibacterial activity against methicillin resistant Staphylococcus epidermidis assessed as bacterial growth inhibition after 18 hrs by broth microdilution method; format: functional
Staphylococcus aureus [9] = test: Antibacterial activity against methicillin resistant Staphylococcus aureus assessed as bacterial growth inhibition after 18 hrs by broth microdilution method; format: functional
Staphylococcus capitis = test: Antibacterial activity against linezolid resistant Staphylococcus capitis assessed as bacterial growth inhibition after 18 hrs by broth microdilution method; format: functional
[10] = Metabolic stability in CD-1 mouse liver microsomes assessed as substrate remaining in presence of NADPH incubated for 30 mins by LC-MS analysis; format: ADME, Microsome; conditions: read-out: Stabilty
In short: (§2)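 Microsomes from male CD-1 mouse or pooled human, 1 mg/mL protein in 0.05 M phosphate buffer pH 7.4. Compound at final 0.1 μM with DMSO cosolvent. Incubated at 37 °C with 1 mM NADPH, or with buffer in place of NADPH. Sampled at 0 and 30 min and quenched with acetonitrile. LC−MS measurement; substrate remaining at 30 min normalized to time zero.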

[11] = Metabolic stability in CD-1 mouse liver microsomes incubated for 30 mins by LC-MS analysis; format: ADME, Microsome; in short: as §2
[12] = Metabolic stability in pooled human liver microsomes incubated for 30 mins by LC-MS analysis; format: ADME, Microsome; conditions: read-out: Stabilty; in short: as §2
[13] = Metabolic stability in pooled human liver microsomes assessed as substrate remaining in presence of NADPH incubated for 30 mins by LC-MS analysis; format: ADME, Microsome; conditions: read-out: Stabilty; in short: as §2
[14] = Mycobacterium tuberculosis, H37Rv, read-out: MIC

SMILES	MIC [1, 14] [µg/mL]	MIC (Staphylococcus aureus [2]) [µg/mL]	MIC (Escherichia coli) [µg/mL]	MIC (Bacillus subtilis) [µg/mL]	also measured
N#Cc1ccc(-c2cc3c(cc2F)O[C@H]2[C@H](CN)OC(=O)N2C3)cn1	0.26 (≈ 0.764 µM)				
N#Cc1ccc(-c2ccc3c(c2)CN2C(=O)O[C@@H](CN)[C@@H]2O3)cn1	2.94 (≈ 9.12 µM)	> 64	> 64	> 64	
CC(=O)NC[C@@H]1OC(=O)N2Cc3cc(-c4ccc(-c5nnn(C)n5)nc4)c(F)cc3O[C@@H]12	0.54 (≈ 1.23 µM)	0.125 (≈ 0.284 µM)	> 64	0.125 (≈ 0.284 µM)	MIC (Staphylococcus aureus [3]): 0.5 µg/mL (≈ 1.14 µM); MIC (Enterococcus faecium [4]): 2 µg/mL (≈ 4.55 µM); MIC (Enterococcus faecalis [5]): 1 µg/mL (≈ 2.28 µM); MIC (Enterococcus faecalis [6]): 0.5 µg/mL (≈ 1.14 µM); MIC (Enterococcus faecium [7]): 1 µg/mL (≈ 2.28 µM); MIC (Enterococcus): 0.25 µg/mL (≈ 0.569 µM); MIC [8]: 1 µg/mL (≈ 2.28 µM); MIC (Staphylococcus aureus [9]): 0.5 µg/mL (≈ 1.14 µM); MIC (Staphylococcus capitis): 2 µg/mL (≈ 4.55 µM)
NC[C@@H]1OC(=O)N2Cc3cc(N4CCOCC4)c(F)cc3O[C@@H]12	> 32	> 64	> 64	> 64	
NC[C@@H]1OC(=O)N2Cc3cc(N4CCOCC4)ccc3O[C@@H]12	> 32				
CC(=O)NC[C@@H]1OC(=O)N2Cc3cc(-c4ccc(C#N)nc4)ccc3O[C@@H]12	12.2 (≈ 33.6 µM)	0.5 (≈ 1.37 µM)	> 64	1 (≈ 2.74 µM)	
CC(=O)NC[C@H]1OC(=O)N2Cc3cc(-c4ccc(C#N)nc4)c(F)cc3O[C@H]12	> 32	> 64			
Cn1nnc(-c2ccc(-c3cc4c(cc3F)O[C@H]3[C@H](CN)OC(=O)N3C4)cn2)n1	0.47 (≈ 1.18 µM)	32 (≈ 80.5 µM)	> 64	> 64	
CC(=O)NC[C@@H]1OC(=O)N2Cc3cc(N4CCOCC4)c(F)cc3O[C@@H]12	31.7 (≈ 86.8 µM)	2 (≈ 5.47 µM)	> 64	8 (≈ 21.9 µM)	
CC(=O)NC[C@@H]1OC(=O)N2c3cc(F)c(Br)cc3OC[C@@H]12					remaining at 0.5 h [10]: 73.4%; Stabilty ([11]; mouse, microsomes, 0.5 h): 125%; remaining at 0.5 h [12]: 110%; remaining at 0.5 h [13]: 71.4%
CC(=O)NC[C@@H]1OC(=O)N2Cc3cc(Br)c(F)cc3O[C@@H]12					remaining at 0.5 h [10]: 105%; remaining at 0.5 h ([11]; CD-1, mouse, liver microsomes, read-out: Stabilty): 102%; remaining at 0.5 h [12]: 93.8%; remaining at 0.5 h [13]: 111%
CC(=O)NC[C@@H]1OC(=O)N2Cc3cc(N4CCOCC4)ccc3O[C@@H]12	> 32				
CC(=O)NC[C@@H]1OC(=O)N2Cc3cc(F)c(-c4ccc(C#N)nc4)cc3O[C@@H]12 (racemic)	> 32	> 64	> 64	> 64	
CC(=O)NC[C@@H]1OC(=O)N2Cc3cc(F)c(N4CCOCC4)cc3O[C@@H]12 (racemic)	> 32				
NC[C@@H]1OC(=O)N2Cc3cc(F)c(N4CCOCC4)cc3O[C@@H]12 (racemic)	> 32				
N#Cc1ccc(-c2cc3c(cc2F)CN2C(=O)O[C@@H](CN)[C@@H]2O3)cn1 (racemic)	> 32	> 64	> 64	> 64	
CC(=O)NCC1OC(=O)N2Cc3cc(-c4ccc(C#N)nc4)c(F)cc3OC12 (racemic; cis)					MIC [1]: 15.51 µg/mL (≈ 40.6 µM)
CC(=O)NCC1OC(=O)N2Cc3cc(-c4ccc(C#N)nc4)c(F)cc3OC12 (racemic; trans)					MIC [1]: 1.58 µg/mL (≈ 4.13 µM)
CC1(C)S[C@@H]2[C@H](NC(=O)[C@H](N)c3ccccc3)C(=O)N2[C@H]1C(=O)O [AMPICILLIN]		0.25 (≈ 0.715 µM)		0.25 (≈ 0.715 µM)	MIC [8]: > 32 µg/mL; MIC (Staphylococcus aureus [9]): > 32 µg/mL
CC(=O)NC[C@H]1CN(c2ccc(N3CCOCC3)c(F)c2)C(=O)O1 [LINEZOLID]	0.88 (≈ 2.61 µM)	0.125 (≈ 0.371 µM)	> 64	0.25 (≈ 0.741 µM)	MIC (Enterococcus faecium [4]): 8 µg/mL (≈ 23.7 µM); MIC (Enterococcus faecium [7]): 2 µg/mL (≈ 5.93 µM); MIC (Staphylococcus capitis): ≥ 16 µg/mL
CN[C@H](CC(C)C)C(=O)N[C@H]1C(=O)N[C@@H](CC(N)=O)C(=O)N[C@H]2C(=O)N[C@H]3C(=O)N[C@H](C(=O)N[C@H](C(=O)O)c4cc(O)cc(O)c4-c4cc3ccc4O)[C@H](O)c3ccc(c(Cl)c3)Oc3cc2cc(c3O[C@@H]2O[C@H](CO)[C@@H](O)[C@H](O)[C@H]2O[C@H]2C[C@](C)(N)[C@H](O)[C@H](C)O2)Oc2ccc(cc2Cl)[C@H]1O [VANCOMYCIN]			64 (≈ 44.2 µM)	0.25 (≈ 0.173 µM)	MIC (Staphylococcus aureus [3]): > 32 µg/mL; MIC (Enterococcus): > 32 µg/mL; MIC [8]: < 2 µg/mL

Source: ChEMBL document CHEMBL4837188, “Identification of Novel Tricyclic Benzo[1,3]oxazinyloxazolidinones as Potent Antibacterial Agents with Excellent Pharmacokinetic Profiles against Drug-Resistant Pathogens” (J Med Chem, 2021)
